This is an account of results in ChEMBL document CHEMBL4359929, “Piperidine and piperazine inhibitors of fatty acid amide hydrolase targeting excitotoxic pathology” (Bioorg Med Chem, 2019).

Series [1] in a line: Stability in human liver microsomes assessed as half life. The series is classed as ADME, Microsome. In a few lines: (§1)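 Stability assessed as half-life in human, rat and mouse plasma and gastric fluid, and in human, rat and mouse liver microsomal preparations.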
Background: Liver microsomes are a subcellular fraction often used to study metabolism.

A short description of series [2]: Stability in rat gastric fluid assessed as half life. The series is classed as ADME, tissue-based, Gastric juice. In a few lines: as §1
The species entered for a further series is Homo sapiens. Kind of series: Selectivity ratio of IC50 for human recombinant His-tagged MGL expressed in Escherichia coli BL21 DE3 cells to IC50 for human recombinant MBP-tagged FAAH expressed in Escherichia coli cells by fluorescence based assay.
Series [3] in a line: Selectivity ratio of IC50 for human full length ABHD6 expressed in Escherichia coli cells to IC50 for rat recombinant His/GST-tagged FAAH expressed in Escherichia coli cells by fluorescence based assay.
Series [4] has as its target T1, Fatty-acid amide hydrolase 1 (Rattus norvegicus, UniProt P97612).
T1 sequence (P97612 whole entry): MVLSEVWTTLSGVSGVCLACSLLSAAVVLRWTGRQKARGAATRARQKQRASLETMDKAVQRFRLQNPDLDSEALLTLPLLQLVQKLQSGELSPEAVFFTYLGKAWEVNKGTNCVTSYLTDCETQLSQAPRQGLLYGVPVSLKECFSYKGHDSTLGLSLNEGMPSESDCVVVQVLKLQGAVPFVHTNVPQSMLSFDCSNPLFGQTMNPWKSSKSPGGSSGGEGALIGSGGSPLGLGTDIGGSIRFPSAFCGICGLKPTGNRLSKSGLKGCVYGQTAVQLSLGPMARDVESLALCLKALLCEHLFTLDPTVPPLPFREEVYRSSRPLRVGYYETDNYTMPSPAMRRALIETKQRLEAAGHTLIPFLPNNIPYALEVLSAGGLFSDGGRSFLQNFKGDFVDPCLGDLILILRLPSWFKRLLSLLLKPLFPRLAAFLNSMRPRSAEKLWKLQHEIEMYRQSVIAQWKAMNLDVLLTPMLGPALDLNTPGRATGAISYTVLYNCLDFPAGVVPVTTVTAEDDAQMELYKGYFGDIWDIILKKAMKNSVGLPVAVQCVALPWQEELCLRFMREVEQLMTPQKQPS
The series is described as follows: Inhibition of rat recombinant His/GST-tagged FAAH expressed in Escherichia coli cells using AAMCA as substrate incubated for 15 mins followed by substrate addition and measured after every 20 mins for 4 hrs by fluorescence based assay. The method in brief: (§2)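 Fluorescent enzyme assay in throughput format. Human recombinant FAAH or purified rat FAAH used arachidonoyl 7-amino-4-methylcoumarin amide as substrate; human recombinant MGL was run by a similar fluorometric procedure.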

Series [5] deals with T2, Monoglyceride lipase (Rattus norvegicus) (UniProt Q8R431).
T2 sequence (whole entry): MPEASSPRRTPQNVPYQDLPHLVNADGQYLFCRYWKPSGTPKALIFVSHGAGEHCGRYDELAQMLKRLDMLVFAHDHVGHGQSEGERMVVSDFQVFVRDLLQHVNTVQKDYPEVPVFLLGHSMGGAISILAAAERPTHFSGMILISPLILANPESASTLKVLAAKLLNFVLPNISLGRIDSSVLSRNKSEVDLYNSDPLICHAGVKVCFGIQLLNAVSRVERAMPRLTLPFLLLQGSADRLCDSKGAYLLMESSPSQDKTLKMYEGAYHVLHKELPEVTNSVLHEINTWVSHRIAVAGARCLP
Kind of series: Inhibition of MGL in rat brain membrane at 1 to 10 uM incubated for 30 mins followed by incubation with FP-Rh probe for 45 mins by ABPP assay. The class given is cell membranes. In a few lines: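 Gel-based competitive ABPP on rat brain membrane homogenates (10 mg/mL protein). Compound at 1 and 10 μM or DMSO for 30 min at room temperature, then 10 μM rhodamine-tagged fluorophosphonate probe for 45 min at room temperature. FAAH was run with a reference FAAH inhibitor at 10 μM as positive control. Serine hydrolase labelling read by in-gel fluorescence.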

Series [6] is described as follows: Stability in human plasma assessed as half life. The class given is ADME, cell-free. The method in brief:
as §1

Series [7] in a line: Selectivity ratio of IC50 for human recombinant His-tagged MGL expressed in Escherichia coli BL21 DE3 cells to IC50 for rat recombinant His/GST-tagged FAAH expressed in Escherichia coli cells by fluorescence based assay.
Series [8] deals with Cannabinoid receptor 2 (Homo sapiens) (UniProt P34972). Kind of series: Displacement of [3H]CP55940 from human CB2 receptor expressed in HEK293 cells by competition-equilibrium binding analysis. The class given is cell-based. In a few lines: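 HEK293 cell membranes expressing mouse or human CB2; competition-equilibrium binding against [3H]CP-55,940.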
Sequence of Cannabinoid receptor 2 (Homo sapiens) (P34972 whole entry): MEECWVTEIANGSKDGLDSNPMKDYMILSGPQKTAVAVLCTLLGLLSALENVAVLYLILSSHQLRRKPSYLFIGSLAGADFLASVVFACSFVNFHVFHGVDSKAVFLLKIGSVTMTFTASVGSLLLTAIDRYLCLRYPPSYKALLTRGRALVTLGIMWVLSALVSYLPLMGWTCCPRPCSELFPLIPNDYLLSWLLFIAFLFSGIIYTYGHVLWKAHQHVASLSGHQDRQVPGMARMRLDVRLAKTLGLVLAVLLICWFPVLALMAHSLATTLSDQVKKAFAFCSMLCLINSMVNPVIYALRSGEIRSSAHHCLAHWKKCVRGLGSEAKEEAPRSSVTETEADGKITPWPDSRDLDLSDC
A further series addresses T3, Monoglyceride lipase (Homo sapiens, UniProt Q99685).
T3 sequence (Q99685 whole entry): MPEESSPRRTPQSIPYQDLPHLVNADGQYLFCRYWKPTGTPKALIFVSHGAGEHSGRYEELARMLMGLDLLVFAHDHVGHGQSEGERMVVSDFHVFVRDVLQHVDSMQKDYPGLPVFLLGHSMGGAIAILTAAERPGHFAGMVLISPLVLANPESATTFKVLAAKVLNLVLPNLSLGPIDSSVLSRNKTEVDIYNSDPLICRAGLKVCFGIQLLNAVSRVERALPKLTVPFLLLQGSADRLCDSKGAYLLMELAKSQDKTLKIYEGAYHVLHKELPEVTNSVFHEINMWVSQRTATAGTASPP
The series is described as follows: Inhibition of human recombinant His-tagged MGL expressed in Escherichia coli BL21 DE3 cells using AHMMCE as substrate preincubated with enzyme for 15 mins followed by substrate addition and measured after every 15 mins for 3 hrs by fluorescence based assay. The method in brief: as §2

Series [9] is described as follows: Stability in rat plasma assessed as half life. The series is classed as ADME, cell-free. The method in brief:
as §1

Series [10] in a line: Stability in mouse liver microsomes assessed as half life. The series is classed as ADME, Microsome. In a few lines:
as §1

For series [11], the target named is T4, Fatty-acid amide hydrolase 1 (Homo sapiens, UniProt O00519).
T4 sequence (O00519 whole entry): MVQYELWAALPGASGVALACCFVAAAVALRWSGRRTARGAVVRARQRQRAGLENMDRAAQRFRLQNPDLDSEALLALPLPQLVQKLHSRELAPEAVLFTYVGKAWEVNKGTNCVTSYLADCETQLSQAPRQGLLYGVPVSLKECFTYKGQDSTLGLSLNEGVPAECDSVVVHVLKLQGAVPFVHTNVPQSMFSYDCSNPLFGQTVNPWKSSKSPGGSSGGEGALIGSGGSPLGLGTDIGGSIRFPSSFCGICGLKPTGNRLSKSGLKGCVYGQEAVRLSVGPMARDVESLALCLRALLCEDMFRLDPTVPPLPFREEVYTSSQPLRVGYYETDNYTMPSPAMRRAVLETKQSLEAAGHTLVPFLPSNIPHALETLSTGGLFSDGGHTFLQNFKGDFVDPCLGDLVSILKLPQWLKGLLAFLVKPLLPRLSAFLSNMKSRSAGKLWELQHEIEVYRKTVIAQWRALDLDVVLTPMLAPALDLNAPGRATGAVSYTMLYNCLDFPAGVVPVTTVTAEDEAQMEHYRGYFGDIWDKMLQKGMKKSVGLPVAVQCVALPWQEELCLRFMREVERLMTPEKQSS
Kind of series: Inhibition of human recombinant MBP-tagged FAAH expressed in Escherichia coli cells using AAMCA as substrate incubated for 15 mins followed by substrate addition and measured after every 20 mins for 4 hrs by fluorescence based assay. In a few lines: as §2

SMILES strings stand for the structures. Activity calls are given as the source filed them. The rule behind the calls is not given here.

Take `O=C(Oc1cccc(N2CCS(=O)(=O)CC2)c1)N1CCC(c2ccc(N3CCC3)cc2)CC1`: the half-life – broadly, how long it takes for the measured level to halve – is 15 to 25 min in series [1]; greater than 60 min in series [2]; greater than 60 min in [6]; greater than 60 min in [9]; 15 to 25 min in series [10]. The Ratio IC50 (in the series listed under Homo sapiens; in series [3]; in [7]) was greater than 1000 throughout. The values for the IC50 (in series [4]; at Monoglyceride lipase; in [11]) were 5.8 nM, greater than 1000 nM and 7.9 nM, respectively. The inhibition entry in series [5] was “inactive”. In addition, the result in series [8] was inactive.

Regarding `C[C@@H]1CN(c2ccc(F)cc2)CCN1C(=O)Oc1cccc(N2CCS(=O)(=O)CC2)c1`, the half-life in [1] was 15 to 25 min; in series [2], greater than 60 min; in series [6], greater than 60 min; in series [9], greater than 60 min; in series [10], 15 to 25 min. Moreover, the Ratio IC50 (in the series listed under Homo sapiens; in series [3]; in [7]) was greater than 1000 throughout. Moreover, the values for the IC50 (in series [4]; at Monoglyceride lipase; in series [11]) were 6.3 nM, greater than 1000 nM and 11.7 nM, respectively. In addition, the inhibition result in series [5] was “inactive”. Further, the result in [8] was inactive.
